# Source: PubChem (several laboratories)
# Only some compounds are listed: those with a hit (about 1.5% of all), similar ones and a draw of the others.
# TPT1 inh: C. albicans TPT1 enzyme inhibition | 300,000 tested, 0.81% active | inhibition, % at 5 µM | recombinant caTPT1, FP RNA substrate dephosphorylation;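 active = inhibition above the mean of all tested compounds plus 3 SD, set per screening campaign, cut at about 24% in these data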;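 also: plate controls were DMSO alone for no effect and ferristatin control at 100 nM for full effect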
# CSN inh: inhibitors of human CSN-mediated cullin deneddylation; AID 651999; 360,000 tested, 0.38% active; inhibition, % at 12.5 µM; Purified CSN, SCF-Nedd8-OG deneddylation, fluorescence polarization; Q92905;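 active = pattern-corrected inhibition above about 35%, with an unprinted fluorescence ratio check between 0.5 and 1.5, limit read from the data, passing the limit was not always enough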;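 also: 0% = enzyme with substrate and 100% = substrate without enzyme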
#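 Assay system: Purified human Csn5 enzyme expressed in HEK293T cells | Amount: Enzyme 0.24 nM | Measured by: Fluorescence polarization readout | Medium: Tris/NaCl/DTT buffer, pH 7.5 | Compound dosing: One concentration, 12.5 µM, 0.25% DMSO | Times: 90 min incubation of compound, enzyme and substrate at room temperature | Control set: no-enzyme wells high, enzyme-with-substrate wells low | Read-out: % inhibition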
# Rpn11 inh: inhibitors of human proteasome Rpn11; calls only at 20 µM; O00487; 360,000 tested, 0.59% active; human 26S proteasome, Ub4-pepOG fluorescence polarization; 20S core pre-blocked with epoxomicin;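 active = inhibition at 20 µM, scaled to each plate's controls, above about 33%, limit read from the data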
# Target sequence (O00487 whole entry, looked up): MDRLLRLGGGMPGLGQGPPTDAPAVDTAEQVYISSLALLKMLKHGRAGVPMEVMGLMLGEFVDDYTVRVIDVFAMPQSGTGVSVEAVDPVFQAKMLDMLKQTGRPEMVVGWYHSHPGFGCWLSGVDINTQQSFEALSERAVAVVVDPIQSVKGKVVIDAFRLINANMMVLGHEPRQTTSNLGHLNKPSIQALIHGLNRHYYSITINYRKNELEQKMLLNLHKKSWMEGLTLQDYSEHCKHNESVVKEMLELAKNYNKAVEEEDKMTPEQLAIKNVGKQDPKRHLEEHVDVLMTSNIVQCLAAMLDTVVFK
# HNF4A DNA FP: change in binding of human HNF4 alpha to DNA. P41235. HNF4a-FITC DNA binding, fluorescence polarization, 1 h. activity change, % at 10 µM. 360,000 tested, 0.3% active. AID 1224865; in the data active = activity change above about 30%, passing the limit was not always enough
# caTPT1 confirm: confirmation of Candida albicans TPT1 inhibitors; shares compounds with TPT1 inh; recombinant caTPT1, fluorescence polarization, RNase T1 coupled; inhibition, % at 5 µM; 2,400 tested, 74% active; AID 2149;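 active = inhibition above the primary screen limit, the mean inhibition of all tested compounds plus 3 SD, cut at about 25% in these data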
# RNase T1 inh: RNase T1 inhibition in TPT1 counter-screen; RNase T1 cleavage, fluorescence polarization, 1536-well; shares compounds with TPT1 inh; 2,400 tested, 83% active; AID 2153; inhibition, % at 5 µM;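 active = inhibition above the solvent-only control well mean plus 3 SD, limit set per screening run, cut at about 23% in these data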;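 also: plate controls were DMSO wells with enzyme for no effect and wells without RNase T1 for full effect; inhibitors block cleavage so intact labeled substrate keeps polarization high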
# Target sequence (P00651 whole entry, looked up): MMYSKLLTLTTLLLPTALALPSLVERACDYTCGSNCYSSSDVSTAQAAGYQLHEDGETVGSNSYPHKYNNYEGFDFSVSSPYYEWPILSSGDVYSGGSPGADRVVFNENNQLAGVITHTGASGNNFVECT
# Rpn11 inh conf: confirmation of human proteasome Rpn11 inhibitors. shares compounds with Rpn11 inh. purified human 26S proteasome, Ub4-pepOG fluorescence polarization; proteasome pretreated with epoxomicin. inhibition, % at 20 µM. 1,900 tested, 29% active
# MMP-2 inh: MMP-2 (human) inhibition counter-screen; shares compounds with Rpn11 inh; recombinant MMP-2, FRET peptide cleavage fluorescence; inhibition, % at 20 µM; 1,900 tested, 4% active; AID 602330;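 also: human MMP-2 activated beforehand with APMA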
# Thrombin FP: blocks bovine thrombin, flagging nonselective RPN11 hits. shares compounds with Rpn11 inh. bovine thrombin cleavage of Ub4-pepOG, fluorescence polarization. inhibition, % at 20 µM. 1,900 tested, 13% active. AID 602333;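 active = mean inhibition at least 40% at 20 µM, or signal 3 deviations below plate average, so some actives read negative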;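 also: plate controls were thrombin with DMSO for no effect and buffer wells lacking thrombin for full effect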
# * hit, by the source's call; i = inactive; x = no result shown; + = active, no number. Rule as the data show it, unless noted: active = inhibition above about 40%; inactive = the rest.
SMILES,TPT1 inh,CSN inh,Rpn11 inh,HNF4A DNA FP,caTPT1 confirm,RNase T1 inh,others
Nc1c(C(=O)N/N=C/c2cccnc2)oc2nc(-c3ccco3)cc(-c3ccco3)c12,44*,47,i,-44,76*,81*,
Cc1ccc(Nc2nc(N)nc(CSc3nncn3C)n2)cc1,-2,-5,i,-5,x,x,
Cc1ccc(OCC(=O)Nc2cccc3nsnc23)c(C)c1,-1,4,i,0,x,x,
Cc1ccccc1N1C(=O)C(Cc2ccc(F)cc2)S/C1=C(\C#N)C(N)=O (centres undefined),26*,3,+,3,7,11,Rpn11 inh conf=6;MMP-2 inh=-12;Thrombin FP=0
Cc1ccc(C(=O)C2C(=O)C3CCC2C3)cc1 (centres undefined),x,2,i,-1,x,x,
CC(=O)c1cccc(-c2ccc3c(=O)[nH]c(Nc4ccccc4)cc3c2)c1,30*,55*,+,12,59*,71*,Rpn11 inh conf=39;MMP-2 inh=-17;Thrombin FP=-8
COC(=O)/C(C#N)=C/c1c[nH]c2ccccc12,2,-2,i,-3,x,x,
C=CCn1ccc2c([N+](=O)[O-])cccc2c1=O,1,4,i,-3,x,x,
CC(C)OC(=O)c1nn2c(C(F)(F)F)cc(-c3ccc(Br)o3)nc2c1Br,2,0,i,0,x,x,
O=c1cc(Cl)[nH]c(=O)n1CCNc1ncc(C(F)(F)F)cc1Cl,74*,37*,+,50*,72*,85*,Rpn11 inh conf=99*;MMP-2 inh=7;Thrombin FP=87*
COc1cc(/C=C(\C#N)C(=O)NCCc2ccccc2)cc(OC)c1O,76*,35,+,9,104*,106*,Rpn11 inh conf=54*;MMP-2 inh=3;Thrombin FP=52*
COc1cc([N+](=O)[O-])cc(/C=N/NC(=O)c2cncc(Br)c2)c1O,42*,12,+,10,43*,59*,Rpn11 inh conf=49*;MMP-2 inh=16;Thrombin FP=29
COc1ccc(C2CC(c3ccccc3)=NN2c2ccc(N)cc2)cc1 (centres undefined),29*,-5,+,19,38*,51*,Rpn11 inh conf=37;MMP-2 inh=36;Thrombin FP=16
CCCCc1nn2c(N)c(/C=C3\C=Nc4ccccc43)c(=O)nc2s1,5,2,i,6,x,x,
COc1ccc2cc(/C=C/C(=O)c3ccco3)c(Cl)nc2c1,17,x,x,x,x,x,
Cc1cccc(/C=N/c2sc3c(c2C#N)CCN(Cc2ccccc2)C3)c1O,58*,29,+,23,56*,69*,Rpn11 inh conf=18;MMP-2 inh=-11;Thrombin FP=-7
CCN(C(=O)COC(=O)c1cccc(S(=O)(=O)N2CCOCC2)c1)C1CCS(=O)(=O)C1 (centres undefined),-2,-4,i,-4,x,x,
O=C(O)c1ccccc1N/N=C/C1=C(N2CCOCC2)C(=C\c2ccccc2)/CC1,25*,23,+,27,93*,102*,Rpn11 inh conf=15;MMP-2 inh=-34;Thrombin FP=-84
C=Cn1cc(CNC[C@H]2O[C@@H](n3cnc4c(=O)[nH]c(N)nc43)[C@H](O)[C@@H]2O)c(C)n1,x,0,i,-5,x,x,
O=C(NN1C(=O)/C(=C/C=C/c2ccco2)SC1=S)c1ccncc1,86*,46,+,-46,58*,36*,Rpn11 inh conf=123*;MMP-2 inh=55*;Thrombin FP=54*
CCN(Cc1ccncc1)Cc1c(O)ccc2cc(Br)ccc12,x,-10,i,-4,x,x,
COc1cccc2cc(C(C)=O)c(=O)oc12,-4,2,i,1,x,x,
COc1cc(/C=C(\C#N)C(=O)Nc2ccc3c(c2)OCCO3)ccc1O,57*,19,+,7,71*,77*,Rpn11 inh conf=2;MMP-2 inh=17;Thrombin FP=37
COc1ccc(/C=C2\Oc3cc(OCC(=O)N4CCC[C@H]4C(=O)O)ccc3C2=O)c(OC)c1,35*,14,+,24,81*,91*,Rpn11 inh conf=142*;MMP-2 inh=-1;Thrombin FP=87*
COCCCn1c(=O)/c(=C\c2ccccc2OC(C)C)s/c1=C(/C#N)C(=O)Nc1ccc(C(=O)O)cc1,39*,44,+,26,19,58*,Rpn11 inh conf=-85;MMP-2 inh=-38;Thrombin FP=+
SMILES,TPT1 inh,CSN inh,Rpn11 inh,HNF4A DNA FP,caTPT1 confirm,RNase T1 inh,others
O=C(CCCN1C(=O)/C(=C/c2cccs2)SC1=S)Nc1ccccc1O,20,-4,i,4,x,x,
COC(=O)/C=c1/s/c(=C(\C#N)C(=O)NCc2ccco2)n(-c2ccc(C)cc2)c1=O,82*,31,+,5,20,27*,Rpn11 inh conf=11;MMP-2 inh=-12;Thrombin FP=20
O=C(Cn1cc(C(=O)COc2ccccc2)c2ccccc21)NCc1ccco1,34*,6,+,19,26*,38*,Rpn11 inh conf=60*;MMP-2 inh=21;Thrombin FP=39
O=C(NN1C(=O)/C(=C/C=C/c2ccccc2)SC1=S)c1ccncc1,131*,20,+,79*,35*,47*,Rpn11 inh conf=-3;MMP-2 inh=2;Thrombin FP=19
O=C(CN1CCN(CC(=O)c2ccccc2)CC1)c1ccccc1,x,-1,i,1,x,x,
CC(C)CN(C(=O)Cn1ccccc1=O)C1CCS(=O)(=O)C1 (centres undefined),x,-10,i,2,x,x,
CCCCn1c(O)c(/C=C2\C=Nc3ccccc32)c(=O)[nH]c1=O,30*,9,+,5,33*,43*,Rpn11 inh conf=51*;MMP-2 inh=-29;Thrombin FP=11
CCSC1=N/C(=C\c2cccc(F)c2)C(=O)S1,2,-5,i,2,x,x,
O=C1CSC(=S)N1N=Cc1ccc(OCc2ccccc2)cc1,x,3,i,3,x,x,
CCOCCCNCC(=O)Nc1ccc(S(=O)(=O)NC(C)CC)cc1 (centres undefined),118*,1,i,3,10,12,
CN(C)c1ccc(/C=C/c2nc3ccccc3s2)cc1,111*,18,+,36*,113*,114*,Rpn11 inh conf=32;MMP-2 inh=-5;Thrombin FP=24
CC1(C(=O)O)CCC(C(=O)NNC(=O)c2ccccc2Cl)C1(C)C (centres undefined),-5,0,i,7,x,x,
O=C(CCc1nnc2ccc(N3CCC4(CC3)OCCO4)nn12)N1CCCCC1,-5,-4,i,2,x,x,
O=C(O)CC/C(=N\NC(=O)c1ccccc1)c1cccs1,-5,8,i,1,x,x,
CN1OC[C@@H]2CN(Cc3ccc(Cl)cc3)[C@H](c3ccc(N4CCCCC4)cc3)C[C@@H]21,x,3,i,11,x,x,
COc1ccc(CCn2c(=N)c(C(=O)NC3CCCC3)cc3c(=O)n4ccccc4nc32)cc1OC,28*,13,+,24,45*,57*,Rpn11 inh conf=34;MMP-2 inh=-27;Thrombin FP=24
Cn1cc(/C=C2\SC(=S)N(NC(=O)c3ccccc3)C2=O)c2ccccc21,137*,7,i,14,55*,61*,
